Assay results reported in ChEMBL document CHEMBL1131190, “Synthesis of 7-benzylamino-6-chloro-2-piperazino-4-pyrrolidinopteridine and novel derivatives free of positional isomers. Potent inhibitors of cAMP-specific phosphodiesterase and of malignant tumor cell growth” (J Med Chem, 1998).

Columns and labels:
[1] = Growth inhibition of LXFL529L cells by sulforhodamine B assay, incubation time 3 days and IC50 was calculated survival of treated cells over control cells X 100[T/C%]; type: functional; conditions: Homo sapiens, LXFL 529L, 72 h
In short: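 LXFL529L cells grown in RPMI 1640 with extra glutamine (300 mg/L), 1% penicillin/streptomycin and 10% newborn calf serum at 37 °C, 5% CO₂, mycoplasma-free. Seeded, grown 24 h, then exposed continuously to drug for 3 d. Sulforhodamine B read-out expressed as % T/C of controls. IC50 from mean ± SEM of two separate assays, each in quadruplicate.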

Phosphodiesterase 4 = Phosphodiesterase 4 (Homo sapiens, UniProt P27815+Q08499+Q07343+Q08493); experiment: Inhibition of cAMP hydrolysis by inhibiting phosphodiesterases (PDE4), isolated from tumor tissue of human large cell lung tumor xenograft LXFL-529, grown in nude mice.; type: protein assay

IC50 (Phosphodiesterase 4) [µM]	SMILES	IC50 [1] [µM]
0.083	Clc1nc2c(NCc3ccccc3)nc(N3CCNCC3)nc2nc1N1CCCC1	4
1.8	CN(C)c1nc(N2CCCC2)c2nc(Cl)c(NCc3ccccc3)nc2n1	11.8
4.2	O=C1CN(c2nc(N3CCCC3)c3nc(Cl)c(NCc4ccccc4)nc3n2)CCN1	9.5
0.65	CN(C)c1nc2c(N3CCCC3)nc(Cl)nc2nc1NCc1ccccc1	> 20
0.3	CN(C)c1nc(N2CCNCC2)nc2nc(NCc3ccccc3)c(Cl)nc12	5.9
0.016	Clc1nc2c(N3CCCC3)nc(N3CCNCC3)nc2nc1NCc1ccccc1	2.3

More lines, now with the values behind:

SMILES	IC50 (Phosphodiesterase 4) [µM]	IC50 [1] [µM]
OCCNc1nc(N2CCCC2)c2nc(Cl)c(NCc3ccccc3)nc2n1	2.8	15.2
CN1CCN(c2nc(N3CCCC3)c3nc(Cl)c(NCc4ccccc4)nc3n2)CC1	3.1	6.5
c1ccc(CNc2cnc3c(N4CCCC4)nc(N4CCNCC4)nc3n2)cc1	0.36	7.3
CC(=O)N1CCN(c2nc(N3CCCC3)c3nc(Cl)c(NCc4ccccc4)nc3n2)CC1	5.9	13
CN(C)c1nc2nc(N3CCNCC3)nc(N3CCCC3)c2nc1Cl	0.046	5.8
NCCNc1nc(N2CCCC2)c2nc(Cl)c(NCc3ccccc3)nc2n1	3.7	3.2
Clc1nc2c(N3CCCC3)nc(N3CCNCC3)nc2nc1N1CCCC1	0.059	3.1
Clc1nc2c(N3CCCC3)nc(N3CCOCC3)nc2nc1NCc1ccccc1	2.5	> 20
CN(C)c1nc2nc(N3CCNCC3)nc(N(C)C)c2nc1Cl	1.2	> 20
